We go through 23 molecules from ChEMBL document CHEMBL2417516, “Metallo-β-lactamase inhibitory activity of 3-alkyloxy and 3-amino phthalic acid derivatives and their combination effect with carbapenem” (Bioorg Med Chem, 2013).

SMILES strings stand for the structures. In brackets after ≈: the same amount, converted by molar mass. Activity calls are given as the source filed them.

Assay [1] has as its system Pseudomonas aeruginosa. Kind of assay: Antibacterial activity against mexAB-deleted Pseudomonas aeruginosa KG5002/pMS363 at 50 ug/ml by microbroth dilution method in presence of biapenem. Type of assay: functional, organism-based. (Dilution methods test growth across graded concentrations, often in twofold steps.)
In the next assay the target is Metallo beta-lactamase (Pseudomonas aeruginosa, UniProt Q6TUJ4). Kind of assay: Inhibition of carbapenems-resistant Pseudomonas aeruginosa MSC15369 metallo-beta-lactamase IMP1 expressed in Escherichia coli DH5[alpha] using nitrocefin as substrate after 20 mins by spectrophotometry. A digest of the protocol:
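IMP-1 was expressed in E. coli DH5 with 0.5 mM IPTG induction for 3 h at room temperature, and the soluble enzyme was purified from cell extracts on Ni-NTA. Inhibitors were incubated with 1.0 nM IMP-1 for 20 min at room temperature, and IC50 values were determined.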

Assay [2] relates to Pseudomonas aeruginosa. Briefly: Antibacterial activity against Pseudomonas aeruginosa PAO1 pMS363 at 50 ug/ml by microbroth dilution method in presence of biapenem. The format is functional, organism-based.
The subject of assay [3] is Pseudomonas aeruginosa. Kind of assay: Antibacterial activity against Pseudomonas aeruginosa clinical isolates producing IMP-1 by microbroth dilution method in presence of biapenem. The format is functional, organism-based. In short, it runs like this:
(§1)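 Minimum inhibitory concentrations were determined by broth microdilution following CLSI guidance, with Mueller–Hinton II broth as the test medium.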

Assay [4] relates to Pseudomonas aeruginosa. Kind of assay: Antibacterial activity against Pseudomonas aeruginosa clinical isolates producing IMP-1 by microbroth dilution method in presence of ceftazidime. Type of assay: functional, organism-based. In short, it runs like this:
as §1

The subject of assay [5] is Pseudomonas aeruginosa. Kind of assay: Antibacterial activity against Pseudomonas aeruginosa clinical isolates producing IMP-1 by microbroth dilution method in presence of meropenem. Type of assay: functional, organism-based. A digest of the protocol:
as §1

Assay [6] deals with Pseudomonas aeruginosa. Briefly: Antibacterial activity against mexAB-deleted Pseudomonas aeruginosa KG5002/pMS363 by microbroth dilution method. Type of assay: functional. A digest of the protocol:
(§2)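 MIC determined by broth microdilution following CLSI guidance, with Mueller–Hinton II broth as the test medium.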

Assay [7] has as its system Pseudomonas aeruginosa. Briefly: Antibacterial activity against Pseudomonas aeruginosa PAO1 pMS363 by microbroth dilution method. The format is functional. A digest of the protocol: as §2

Sequence of Metallo beta-lactamase (Q6TUJ4 whole entry): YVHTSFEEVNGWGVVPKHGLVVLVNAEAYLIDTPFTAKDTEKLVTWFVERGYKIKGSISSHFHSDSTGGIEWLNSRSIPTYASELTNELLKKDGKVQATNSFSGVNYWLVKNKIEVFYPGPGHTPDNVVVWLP

Turning to `O=C(O)c1cccc(N2CCCCC2)c1C(=O)O`, the result in the assay with Pseudomonas aeruginosa [1] and in the assay with Pseudomonas aeruginosa [2] was Active. In addition, the IC50 at Metallo beta-lactamase was 10.8 µM.
With `O=C(O)c1cccc(OCCO)c1C(=O)O`, the outcome with Pseudomonas aeruginosa [1] and in the assay with Pseudomonas aeruginosa [2] was Active. Moreover, the 50% inhibitory concentration (IC50) on Metallo beta-lactamase is 47.8 µM.
Regarding `O=C(O)c1cccc(O)c1C(=O)O`, the IC50 against Metallo beta-lactamase is over 300 µM.
Take `O=C(O)c1cccc(N2CCC(O)CC2)c1C(=O)O`: the result in the assay with Pseudomonas aeruginosa [1] and in the assay with Pseudomonas aeruginosa [2] was Active. The Activity result in the assay with Pseudomonas aeruginosa [3], in the assay on Pseudomonas aeruginosa [4] and in the assay with Pseudomonas aeruginosa [5] was “Dose-dependent effect” throughout. At Metallo beta-lactamase, this molecule had an IC50 of 2.7 µM.
For `O=C(O)c1cccc(N2CCC(O)(c3ccccc3)CC2)c1C(=O)O`, the result in the assay on Pseudomonas aeruginosa [1] and in the assay with Pseudomonas aeruginosa [2] was Active. For the same molecule, the IC50 on Metallo beta-lactamase worked out at 2.3 µM.
With `CCCCOc1cccc(C(=O)O)c1C(=O)O`, half-maximal inhibition on Metallo beta-lactamase (IC50) was put at 5.1 µM.
As to `CN(C)c1cccc(C(=O)O)c1C(=O)O`, the result in the assay with Pseudomonas aeruginosa [1] and in the assay with Pseudomonas aeruginosa [2] was Active. Besides, at Metallo beta-lactamase, half-maximal inhibition (IC50) was put at 94.5 µM.
Turning to `COC1CCN(c2cccc(C(=O)O)c2C(=O)O)CC1`, the outcome with Pseudomonas aeruginosa [1] and in the assay on Pseudomonas aeruginosa [2] was Active. At Metallo beta-lactamase, this molecule gave an IC50 of 3.7 µM.
With `O=C(O)c1cccc(OCCCc2ccccc2)c1C(=O)O`, the result with Pseudomonas aeruginosa [1] was Active. On Metallo beta-lactamase, half-maximal inhibition (IC50) was put at 1.7 µM. For the same molecule, in the assay with Pseudomonas aeruginosa [2], the result was inactive.
The molecule `O=C(O)c1cccc(OCc2ccccc2)c1C(=O)O` gave an IC50 against Metallo beta-lactamase of 7.4 µM.
Regarding `C[C@@H](O)[C@H]1C(=O)N2C(C(=O)[O-])=C(SC3Cn4cnc[n+]4C3)[C@H](C)[C@H]12` (stereo not given in full) [BIAPENEM], the minimal inhibitory concentration (MIC) in the assay on Pseudomonas aeruginosa [6] and in the assay on Pseudomonas aeruginosa [7] was 64 µg/mL (≈ 183 µM) in each case.
For the molecule `O=C(O)c1cccc(N2CCCC(CO)C2)c1C(=O)O` (stereo not given), the outcome in the assay with Pseudomonas aeruginosa [1] and with Pseudomonas aeruginosa [2] was Active. Moreover, the 50% inhibitory concentration (IC50) on Metallo beta-lactamase worked out at 2.1 µM.
As to `O=C(O)c1cccc(N2CCC(CO)CC2)c1C(=O)O`, the result with Pseudomonas aeruginosa [1] and in the assay with Pseudomonas aeruginosa [2] was Active. On Metallo beta-lactamase, the IC50 amounted to 2.6 µM.
On to `O=C(O)c1cccc(OCCCO)c1C(=O)O`, for which the result with Pseudomonas aeruginosa [1] and in the assay on Pseudomonas aeruginosa [2] was Active. For the same molecule, the IC50 on Metallo beta-lactamase came to 21.4 µM.
For the molecule `O=C(O)c1cccc(N2CCCC2)c1C(=O)O`, the result with Pseudomonas aeruginosa [1] and with Pseudomonas aeruginosa [2] was Active. On Metallo beta-lactamase, this molecule had a half-maximal inhibitory concentration (IC50) of 2.8 µM.
At Metallo beta-lactamase, `Nc1cccc(C(=O)O)c1C(=O)O` registered a concentration for half-maximal inhibition (IC50) of 300 µM.
For the molecule `O=C(O)CCCCOc1cccc(C(=O)O)c1C(=O)O`, the IC50 on Metallo beta-lactamase worked out at 18.8 µM. Also, the outcome in the assay on Pseudomonas aeruginosa [2] was Active.
Turning to `O=C(O)c1cccc(N2CCCC(O)C2)c1C(=O)O` (stereo not given), the outcome in the assay with Pseudomonas aeruginosa [1] and in the assay with Pseudomonas aeruginosa [2] was Active. The IC50 against Metallo beta-lactamase stood at 2.7 µM.
`CCCCNc1cccc(C(=O)O)c1C(=O)O` displayed an IC50 against Metallo beta-lactamase of 13.1 µM.
Still for that read-out and setting: next, `O=C(O)c1cccc(-c2ccc(O)cc2)c1C(=O)O`: 1.55 µM.
Consider `O=C(O)c1cccc(OCCCC2CCCCC2)c1C(=O)O`, for which it took 2 µM to reach half-maximal inhibition against Metallo beta-lactamase (IC50). In addition, the outcome in the assay with Pseudomonas aeruginosa [2] was inactive.
Consider `O=C(O)c1cccc(N2CCC(CCO)CC2)c1C(=O)O`, for which the result in the assay with Pseudomonas aeruginosa [1] and in the assay on Pseudomonas aeruginosa [2] was Active. On Metallo beta-lactamase, this molecule registered an IC50 of 25.6 µM.
Turning to `COc1cccc(C(=O)O)c1C(=O)O`, the concentration for half-maximal inhibition (IC50) on Metallo beta-lactamase was found to be 142 µM.

As a reminder, the IC50 is the concentration at which inhibition is half-maximal. High values mean weaker potency in that assay, low ones greater potency in that assay. Usually MIC stands for the smallest concentration in the dilution series that meets the test's criterion for growth inhibition. A lower MIC goes with inhibition by little substance.
